Compound activity from PubChem BioAssay.
Only some compounds are listed: those with a hit (about 4.6% of all), similar ones and a draw of the others.
CHO parental Ca: counter-screen for OX1R antagonists: effect in parental CHO cells; parental CHO-K1, ATP-induced calcium, Fluo-8 fluorescence; inhibition, % at 5.6 µM; actives 0.63% (n = 330,000);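 active = inhibition above that plate's mean sample inhibition plus 3 SD, cut at about 26% in these data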;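 also: 0% = ATP-challenged DMSO wells and 100% = DMSO wells without ATP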
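material = parental CHO cells | also added = ATP as calcium-mobilizing challenge | dosing = single point at 5.6 µM | detection = intracellular calcium via Fluo-8 no-wash fluorescent dye | read-out = % inhibition | benchmarks = low control ATP plus DMSO, high control DMSO only | repeats = one well per compound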
GPR7 antag: blocks human GPR7 receptor signaling; GPR7-expressing cells, fluorescence antagonist assay; inhibition, % at 4.4 µM; actives 1.1% (n = 290,000); in the data active = inhibition above about 16%, passing the limit was not always enough;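 also: cells stimulated with the agonist NPW; 0% = agonist with vehicle and 100% = vehicle without agonist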
TAAR1 agonist: agonists of human TAAR1 | Q96RJ0 | CHO RD-HGA16 TAAR1, Fluo-8 calcium fluorescence; vehicle wells 0%, saturating PEA agonist 100% | actives 0.99% (n = 360,000) | activation, % at 3 µM | AID 624467;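 active = activation above the mean activation of all test compounds in the run plus 3 SD, cut at about 38% in these data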
Target sequence (Q96RJ0 whole entry, looked up): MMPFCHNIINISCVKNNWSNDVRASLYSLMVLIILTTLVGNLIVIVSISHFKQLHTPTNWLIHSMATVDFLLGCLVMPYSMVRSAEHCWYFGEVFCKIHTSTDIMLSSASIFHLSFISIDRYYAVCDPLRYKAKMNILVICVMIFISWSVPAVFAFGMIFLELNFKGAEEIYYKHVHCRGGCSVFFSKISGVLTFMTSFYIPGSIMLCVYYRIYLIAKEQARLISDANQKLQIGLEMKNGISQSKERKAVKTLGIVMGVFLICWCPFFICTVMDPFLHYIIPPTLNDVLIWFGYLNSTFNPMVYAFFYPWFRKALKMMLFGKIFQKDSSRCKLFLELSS
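Benchmarks: low control DMSO, high control PEA (EC100); System: CHO RD-HGA16 cells carrying human TAAR1 plus Gα16; Detection: Fluo-8 fluorescence, 5 s baseline then 140 s kinetic read; Schedule: 17-24 h plating, Fluo-8 75 min 37 °C, 30 min RT; Read-out basis: % activation from peak over basal fluorescence ratio, DMSO-to-PEA scaled.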
OX1R antag-1: blocks the human orexin 1 receptor. O43613. OX1R-expressing cells, FRET antagonist read-out. inhibition, % at 6.6 µM. actives 1.8% (n = 330,000); in the data active = inhibition mostly above about 38%, no sharp cut-off; inactive = mostly below about 40%;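 also: 0% = agonist challenge alone and 100% = reference antagonist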
TAAR1 antagonist: human TAAR1 antagonism; CHO RD-HGA16 TAAR1, Fluo-8 calcium fluorescence, antagonist; actives 1.5% (n = 360,000); Q96RJ0; inhibition, % at 3 µM;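 active = inhibition above a per-plate cutoff, the mean inhibition of test compounds on that plate plus 3 SD, cut at about 49% in these data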;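 also: 0% = DMSO plus EC80 beta-PEA response and 100% = DMSO alone without agonist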
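Test system: hTAAR1-expressing CHO RD-HGA16 cells, Gα16-coupled; Probe or stimulus: EC80 β-phenethylamine stimulus; Compound dosing: single nominal final test compound concentration of 3 µM; Timing: 140 s kinetic read after compound, 140 s after agonist; Signal: Fluo-8 calcium-sensitive fluorescence; Measure: % inhibition of agonist calcium response; Controls: DMSO and EC80 PEA controls.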
OX1R antag-2: antagonists of human orexin 1 receptor | inhibition, % at 5 µM | actives 0.43% (n = 330,000) | AID 434989 | CHO/OX1R cells, Fluo-8 calcium fluorescence, orexin A | O43613;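 active = inhibition above its plate's threshold, mean inhibition of all tested compounds on the plate plus 3 SD, cut at about 37% in these data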;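 also: 0% = orexin A challenge wells and 100% = SB-334867-A antagonist wells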
OX1R Fluo8 conf: OX1R (human) antagonism, confirmed. inhibition, % at 5 µM. shares compounds with OX1R antag-2. CHO/OX1R cells, orexin A calcium Fluo-8 fluorescence. actives 38% (n = 1,100); in the data active = inhibition above about 29%;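 also: 0% = agonist challenge alone and 100% = reference antagonist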
CHO Ca triplic: signal in parental CHO cells, OX1R antagonist counter-screen. AID 492965. inhibition, % at 5.6 µM. actives 9.3% (n = 1,100). shares compounds with OX1R antag-2. parental CHO-K1, ATP-induced calcium, Fluo-8 fluorescence;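 active = inhibition above a per-plate limit, the mean inhibition of that plate's test compounds plus 3 SD, cut at about 25% in these data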;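 also: 0% = ATP challenge with DMSO and 100% = DMSO without ATP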
The depositor's hits bear a star.

How did CCOC(=O)N1CCN(C(=O)C[C@@H]2C[C@@]3(C(=O)OCC)CCCC=C3N(Cc3ccco3)C2=O)CC1 do in these assays?
TAAR1 agonist: 0.6; TAAR1 antagonist: -9.0

What do the screens show for `O=C(Cn1nnc(N2CCOCC2)n1)NN=Cc1ccccc1Cl`?
TAAR1 agonist: 0.4; TAAR1 antagonist: 4.5

What do the screens show for `CCN(CC)c1ccc2c(c1)oc(=O)c1c(Cl)cc(=O)oc12`?
CHO parental Ca: 16.4; GPR7 antag: -8.2; OX1R antag-1: 21.8; OX1R antag-2: 28.5; OX1R Fluo8 conf: 79.9*; CHO Ca triplic: 56.0*

How did CCCCn1c(=O)nc2n(-c3ccc(C)cc3)c3ccccc3cc-2c1=O do in these assays?
CHO parental Ca: -18.1; GPR7 antag: 9.2; TAAR1 agonist: -1.2; OX1R antag-1: 27.2; TAAR1 antagonist: -18.2; OX1R antag-2: -27.4

What do the screens show for `Cc1nnc(NC(=O)C2CCCN2S(=O)(=O)c2ccc(Cl)cc2)s1` (centres undefined)?
CHO parental Ca: -5.1; GPR7 antag: -12.5; TAAR1 agonist: 4.7; OX1R antag-1: 18.4; TAAR1 antagonist: -2.6; OX1R antag-2: -20.5

How did COc1ccc(-c2cc([N+](=O)[O-])ccc2OCC(=O)N(C)CC(=O)Nc2ccc(C)cc2)cc1 do in these assays?
TAAR1 agonist: -0.2; TAAR1 antagonist: 9.6

How did C=CC(COCc1ccccc1)N([C@@H](Cc1ccccc1)C(=O)OC)S(=O)(=O)c1ccccc1Br (some centres undefined) do in these assays?
CHO parental Ca: 29.1; TAAR1 agonist: 17.6; OX1R antag-1: 11.3; TAAR1 antagonist: 4.3; OX1R antag-2: 80.1*; OX1R Fluo8 conf: 10.6; CHO Ca triplic: 19.7

Results for CC(C)Oc1ccc(F)cc1-c1cc(C(=O)NCc2cc(C(F)(F)F)cc(C(F)(F)F)c2)[nH]n1 ?
TAAR1 agonist: 0.5; TAAR1 antagonist: 6.1

How did O=c1[nH]nc(Cc2ccc(-c3ccccc3Cl)o2)c2ccccc12 do in these assays?
CHO parental Ca: 23.8; GPR7 antag: -15.2; TAAR1 agonist: 18.4; OX1R antag-1: 64.3; TAAR1 antagonist: 0.9; OX1R antag-2: 46.9*; OX1R Fluo8 conf: 4.5; CHO Ca triplic: -5.8

Results for CCC(Oc1ccccc1)C(=O)OCC(=O)Nc1sccc1C(N)=O (centres undefined) ?
CHO parental Ca: 0.5; TAAR1 agonist: 11.0; OX1R antag-1: 13.4; TAAR1 antagonist: 23.4; OX1R antag-2: 43.8*; OX1R Fluo8 conf: 17.1; CHO Ca triplic: 17.6

What do the screens show for `O=C(NCCc1ccccn1)c1c(-c2ccccc2)sc2ccccc12`?
CHO parental Ca: -15.7; TAAR1 agonist: 11.2; OX1R antag-1: 20.6; TAAR1 antagonist: 30.8; OX1R antag-2: -4.8

Results for COC(=O)[C@]12C[C@H](CC(=O)NCc3ccccc3)C(=O)N(Cc3ccccc3)C1=C[C@H](C(C)C)O[C@@H]2C1CC1 ?
TAAR1 agonist: -2.6; TAAR1 antagonist: -6.3

What do the screens show for `CC1(C(=O)NS(=O)(=O)c2ccc(Br)cc2)CCN1C(=O)C1(c2ccccc2)CC1` (centres undefined)?
TAAR1 agonist: 9.9; TAAR1 antagonist: -25.3

What do the screens show for `CCOC(=O)/C=c1\s/c(=C\c2ccc3c(c2)OCCO3)c(=O)n1CC(=O)NCC1CCCO1` (centres undefined)?
CHO parental Ca: -11.4; GPR7 antag: 7.9; TAAR1 agonist: 6.7; OX1R antag-1: 16.4; TAAR1 antagonist: -15.9; OX1R antag-2: 103.3*; OX1R Fluo8 conf: 7.6; CHO Ca triplic: -11.5
